Drawing on ChEMBL document CHEMBL1146220, “Rational optimization of the binding affinity of CD4 targeting peptidomimetics with potential anti HIV activity” (J Med Chem, 2007), this text covers Kd and half-life for eleven molecules.

Numbered stars: 1 amine (or outer) side, 2 acyl side, 3 side chain; on linkers, the order of the positions; unused ones are H or OH. Square brackets hold non-standard residues; d marks the D form. Peptide text beside a SMILES is read from it. * marks the point of attachment. Acetyl(2-naphthyloxy) = O=C(COc1ccc2ccccc2c1)*; Alaninol(O-CO) = C[C@@H](COC(=O)[*:2])N[*:1]; NH(1-Adamantyl) = C1C2CC3CC1CC(N*)(C2)C3; X1 = O=C(OC[C@@H]1CCCN1[*:1])[*:2]; X2 = S=C(NC1CC1)OC[C@@H]1CCCN1*; X3 = O=C(COc1cccc2cccnc12)*; NHcHex = C1CCC(N*)CC1; NHcPent = C1CCC(N*)C1; NHtBu = CC(C)(C)N*

Series [1] has as its target T-cell surface glycoprotein CD4 (Homo sapiens, UniProt P01730). Briefly: Binding affinity to CD4 by SPR assay. An outline of the steps: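 Test ligands passed over the CD4 SPR surface at a series of concentrations, recording the concentration-dependent maximum response units (RU). Surface regenerated between runs with short pulses of 100 mM H3PO4. Only the lower concentrations (generally up to 50 µM) fitting a one-site binding model were used. KD was taken as the concentration at RUmax/2.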

Series [2] can be described thus: Half life by pronase digestion assay. The format is ADME. To be noted: pronase (protease digestion). A digest of the protocol: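 Pronase digestion was run at 37 °C. Aliquots were taken at 5, 10, 15, 20 and 30 min and quenched with 1 M acetic acid. Hydrolysis products were identified as M+H+/Na+/K+ ions, and t1/2 was derived from the disappearance time course.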

Molecule `CC(C)[C@H](NC(=O)[C@H](CCCCN)NC(=O)COc1cccc2cccnc12)C(=O)NCC(=O)N[C@H](C(=O)N[C@@H](C)COC(=O)NC(C)(C)C)[C@@H](C)O` (X3-KVGT[Alaninol(O-CO)]-NHtBu) showed a dissociation constant (Kd) in series [1] of 13 µM.
The molecule `CC(C)[C@H](NC(=O)[C@H](CCCCN)NC(=O)COc1cccc2cccnc12)C(=O)NCC(=O)N[C@H](C(=O)N1CCC[C@H]1COC(=O)NC(C)(C)C)[C@@H](C)O` (X3-KVGT[X1]-NHtBu) gave a Kd in series [1] of 26 µM.
Still for that read-out and setting: for `CC(C)[C@H](NC(=O)[C@H](CCCCN)NC(=O)COc1ccc2ccccc2c1)C(=O)NCC(=O)N[C@H](C(=O)N[C@@H](C)COC(=O)NC(C)(C)C)C(C)O` (single isomer, unassigned) the value was 20 µM.
As for `CC(C)[C@H](NC(=O)[C@H](CCCCN)NC(=O)COc1ccc2ccccc2c1)C(=O)NCC(=O)N[C@H](C(=O)N1CCC[C@H]1COC(=S)NC1CC1)[C@@H](C)O` ({Acetyl(2-naphthyloxy)}-KVGT-X2), the affinity in series [1], expressed as Kd, was 27 µM.
Consider `CC(C)[C@H](NC(=O)[C@H](CCCCN)NC(=O)COc1ccc2ccccc2c1)C(=O)NCC(=O)N[C@H](C(=O)N[C@@H](C)COC(=O)NC1CCCC1)[C@@H](C)O` ({Acetyl(2-naphthyloxy)}-KVGT[Alaninol(O-CO)]-NHcPent), for which, in series [1], the dissociation constant (Kd) turned out to be 62 µM.
In series [1], `CC(C)[C@H](NC(=O)[C@H](CCCCN)NC(=O)COc1ccc2ccccc2c1)C(=O)NCC(=O)N[C@H](C(=O)N[C@@H](C)COC(=O)NC12CC3CC(CC(C3)C1)C2)[C@@H](C)O` ({Acetyl(2-naphthyloxy)}-KVGT[Alaninol(O-CO)]-{NH(1-Adamantyl)}) displayed a Kd of 80 µM.
As to `CC(C)[C@H](NC(=O)[C@H](CCCCN)NC(=O)COc1ccc2ccccc2c1)C(=O)NCC(=O)N[C@H](C(=O)N1CCC[C@H]1COC(=O)NC1CCCCC1)[C@@H](C)O` ({Acetyl(2-naphthyloxy)}-KVGT[X1]-NHcHex), the half-life in series [2] turned out to be 27.3 min. In series [1], the Kd was found to be 35 µM.
Turning to `CC(C)[C@H](NC(=O)[C@H](CCCCN)NC(=O)COc1ccc2ccccc2c1)C(=O)NCC(=O)N[C@H](C(=O)N1CCC[C@H]1COC(=O)NC1CCCC1)[C@@H](C)O` ({Acetyl(2-naphthyloxy)}-KVGT[X1]-NHcPent), in series [1], the Kd amounted to 16 µM.
Regarding `CC(C)[C@H](NC(=O)[C@H](CCCCN)NC(=O)COc1ccc2ccccc2c1)C(=O)NCC(=O)N[C@H](C(=O)N1CCC[C@H]1COC(=O)NC(C)(C)C)[C@@H](C)O` ({Acetyl(2-naphthyloxy)}-KVGT[X1]-NHtBu), binding in series [1] was put at a Kd of 6 µM.
In turn, `CCOC(=O)CNC(=O)OC[C@@H]1CCCN1C(=O)[C@@H](NC(=O)CNC(=O)[C@@H](NC(=O)[C@H](CCCCN)NC(=O)COc1ccc2ccccc2c1)C(C)C)[C@@H](C)O` ({Acetyl(2-naphthyloxy)}-KVGT[X1]G-OEt) came in with a half-life in series [2] of 23 min. This molecule also registered a dissociation constant (Kd) in series [1] of 26 µM.
For H-NMWQKVGTPL-OH the same measures were 6 min and 6000 µM.
